# Source: PubChem (NMMLSC)
# Efflux pump inh: antifungal efflux pump inhibition, Nile Red retention; actives 0.44% (n = 330,000); S. cerevisiae Candida pump triplex; AID 485275; inhibition, % at 10 µM;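 active = plate passing quality check with inhibition over a set limit, or well fluorescence over plate mean plus 4 SD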;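 note: Nile Red retained in pooled yeast measured as flow cytometry median fluorescence; 0% = buffer negative control and 100% = Enniatin B positive control; higher means more Nile Red kept so more efflux inhibition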
# MEKK2 mut-MEK5: signal of MEK5 binding to mutant human MEKK2 PB1 domain; bead flow cytometry, Alexa488-MEK5 binding to MEKK2 mutant; percent response, % at 10 µM; actives 0.35% (n = 290,000); in the data active = percent response above about 24%, passing the limit was not always enough
# ABCG2 block: blocks JC-1 efflux by human ABCG2 transporter; IgMXP3 cells, flow cytometry; inhibition, % at 6.6 µM; actives 0.1% (n = 190,000);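 active = inhibition above 80%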;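 note: 0% = DMSO and 100% = nicardipine control wells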
#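 Test system: ABCG2 IgMXP3 and barcoded ABCB1 CCRF-Adr cell mix; Schedule: cells with compound and JC-1, 10 min at 25 °C, rotating, no wash; Technique: flow cytometry of retained JC-1 fluorescence; Measure: % inhibition of efflux relative to nicardipine and DMSO; Controls: nicardipine high and DMSO low controls.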
# MEKK3 PB1 HTS: raises or lowers MEK5 binding to the human MEKK3 PB1 domain; Q99759; bead-based flow cytometry, Alexa488-MEK5 binding to MEKK3; actives lie on both sides; 0 = blocked by unlabeled MEK5, 100 = vehicle; binding response (% of control), % at 10 µM; actives 1.4% (n = 290,000); AID 1529;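 active = binding response more than 3 SD above or below the average of its plate-row segment, actives on both sides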;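 note: Alexa488 bead fluorescence after subtracting the streptavidin-only scavenger bead signal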
# Target sequence (Q99759 whole entry, looked up, the tested form may be a part): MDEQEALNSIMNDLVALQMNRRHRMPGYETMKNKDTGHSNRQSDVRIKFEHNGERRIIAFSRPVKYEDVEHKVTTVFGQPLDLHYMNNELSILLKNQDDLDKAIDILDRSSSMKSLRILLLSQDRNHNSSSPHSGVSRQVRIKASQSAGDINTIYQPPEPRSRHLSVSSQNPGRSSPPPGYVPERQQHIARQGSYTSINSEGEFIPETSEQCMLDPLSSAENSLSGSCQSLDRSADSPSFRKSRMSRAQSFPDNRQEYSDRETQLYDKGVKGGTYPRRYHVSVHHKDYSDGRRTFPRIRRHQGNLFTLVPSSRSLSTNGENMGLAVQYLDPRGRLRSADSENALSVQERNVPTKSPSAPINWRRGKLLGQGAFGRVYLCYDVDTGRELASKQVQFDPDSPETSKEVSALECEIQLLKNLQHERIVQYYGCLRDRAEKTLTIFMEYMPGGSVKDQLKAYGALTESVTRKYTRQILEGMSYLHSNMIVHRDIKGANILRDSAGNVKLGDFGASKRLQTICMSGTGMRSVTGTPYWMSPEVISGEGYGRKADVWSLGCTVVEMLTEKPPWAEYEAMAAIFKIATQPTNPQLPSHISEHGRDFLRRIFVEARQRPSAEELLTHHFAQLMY
# ABCB1 block: blocks JC-1 efflux by human ABCB1 transporter; CCRF-Adr cells, flow cytometry; AID 1326; inhibition, % at 6.6 µM; actives 0.067% (n = 190,000); in the data active = inhibition above about 40%;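 note: 0% = vehicle and 100% = reference inhibitor; higher value means more JC-1 retained so stronger ABCB1 efflux block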
# MEKK2 WT-MEK5: raises or lowers MEK5 binding to wildtype human MEKK2 PB1 domain; Q9Y2U5; actives 1.1% (n = 290,000); bead flow cytometry, Alexa488-MEK5 binding to MEKK2 WT; actives lie on both sides; AID 1531; binding response (% of control), % at 10 µM; in the data active = binding response below about 67% or above about 130%
# Yeast cmpd fluor: compound fluorescence in yeast efflux pump counter-screen. shares compounds with Efflux pump inh. actives 4% (n = 1,700). S. cerevisiae AD/pABC3, flow cytometry. fluorescence ratio to DMSO, % at 10 µM;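 active = fluorescence ratio to DMSO above its plate's cutoff, the plate mean ratio plus 5 SD, cut at about 210% in these data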;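 note: unstained yeast with no Nile Red so the signal is compound autofluorescence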
# CaMdr1 efflux inh: inhibitors of Candida albicans Mdr1 efflux pump. shares compounds with Efflux pump inh. S. cerevisiae AD/CaMDR1, Nile Red efflux, flow cytometry. inhibition, % at 10 µM. actives 1% (n = 1,700); in the data active = inhibition above about 26%;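 note: 0% = DMSO vehicle and 100% = reference inhibitor; higher means more Nile Red retained so more efflux inhibition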
# Cdr2 pump inh: inhibitors of Candida albicans Cdr2 efflux pump; shares compounds with Efflux pump inh; S. cerevisiae AD/CaCDR2, Nile Red retention, flow cytometry; Nile Red retention ratio vs DMSO, % at 10 µM; actives 4% (n = 1,700); AID 588520; in the data active = Nile Red retention ratio vs DMSO above about 190%;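 note: higher ratio means more blocking of Cdr2 efflux of the dye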
# Cdr1 pump inh: blocks the Candida albicans Cdr1 efflux pump in yeast. actives 1% (n = 1,700). shares compounds with Efflux pump inh. S. cerevisiae AD/CaCDR1, Nile Red efflux, flow cytometry. inhibition, % at 10 µM;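 active = inhibition above the screen-wide mean plus twice its standard deviation, cut at about 32% in these data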
# * = called active by the depositor; · = no result shown. In the library only some 2.5% were active in any assay of this set; here they are far more common.
SMILES,Efflux pump inh,MEKK2 mut-MEK5,ABCG2 block,MEKK3 PB1 HTS,ABCB1 block,MEKK2 WT-MEK5,Yeast cmpd fluor,CaMdr1 efflux inh,Cdr2 pump inh,Cdr1 pump inh
Cc1ccc(CSc2nnc(CCNC(=O)OC(C)(C)C)o2)cc1,0.8*,-5,·,97,·,93,99,0,95,0
COc1ccccc1N1CCN(C(=O)CCC(=O)O)CC1,0,0,0,101,0,102,·,·,·,·
Nc1ccccc1Nc1cc(-c2ccccc2)nn1-c1ccccc1,-1,3,4,112,2,107,·,·,·,·
Clc1ccc(C2=NCCN2)cc1,0,4,1,113,1,105,·,·,·,·
O=C(NCc1ccc(Cl)cc1)C(=O)NCC(c1ccco1)N1CCOCC1 (centres undefined),0,12,2,102,1,107,·,·,·,·
CCc1ccc(C2=CC(c3cc(Br)ccc3F)n3ncnc3N2)cc1 (centres undefined),0.9*,14,1,110,0,106,102,0,105,0
CCOc1ccc(CCNC(=O)COC(=O)c2cc([N+](=O)[O-])ccc2N2CCOCC2)cc1OCC,9.2*,2,·,103,·,106,81,0,87,0
N#CCC(=O)Nc1ccc(C(=O)OCC(=O)NC(=O)Cc2ccccc2)cc1,0,·,·,·,·,·,·,·,·,·
CN[C@H](C)C(=O)NC[C@H]1O[C@@H](n2cnc3c(N)ncnc32)[C@H](O)[C@@H]1O,0,·,·,·,·,·,·,·,·,·
O=C(COC(=O)c1cc(Cl)ccc1Cl)NCCN1C(=O)CSC1=O,32*,0,1,111,0,112,95,0,101,0
O=S(=O)(NC1CCCC1)c1ccc(S(=O)(=O)N2CCN(c3ccccc3)CC2)cc1,2.0*,-2,0,95,0,98,101,0,87,0
Cc1ccc2nc(/C(C#N)=C/c3ccc(O)c(O)c3)[nH]c2c1,3.4*,11,·,110,·,104,118,0,141,1
CC(C)(C)S(=O)(=O)c1ccsc1C(=O)O,14*,1,1,103,0,107,98,0,109,0
COC1CCN(C(=O)c2cc(COc3ccc(-n4cncn4)cc3)on2)CC1,0,3,·,104,·,108,·,·,·,·
CCOc1ccc(N2C(=O)CC(N(C)Cc3ccccc3)C2=O)cc1 (centres undefined),15*,-4,7,84,3,86,103,0,100,0
Cc1ccc(C(=O)OCC(=O)Nc2ccc3c(c2)OCO3)c(O)c1,0,·,·,·,·,·,·,·,·,·
COc1cccc(C(=O)Nn2cnnc2)c1OC,0,3,·,104,·,97,·,·,·,·
COC(=O)c1ccc(/C=N/NC(=O)C2CC(=O)N(c3ccc(OC)cc3)C2)cc1 (centres undefined),0,-5,·,95,·,91,·,·,·,·
O=C(NCc1ccco1)C(c1ccncc1)N(C(=O)Cn1nnc2ccccc21)c1ccccc1F (centres undefined),0,4,·,104,·,109,·,·,·,·
COc1ccc(C(CNC(=O)c2ccc(NS(=O)(=O)c3ccc4c(c3)OCCO4)cc2)N(C)C)cc1 (centres undefined),0,·,·,·,·,·,·,·,·,·
Cc1ccc(N(CCC#N)C(=O)COC(=O)C2CCN(S(=O)(=O)c3ccc4c(c3)OCCO4)CC2)cc1,0,·,·,·,·,·,·,·,·,·
COC(=O)C1CCN(C(=O)COC(=O)c2oc3ccc(OC)cc3c2C)CC1,0,-1,·,104,·,104,·,·,·,·
CCc1ccc(N(CC(=O)NCc2ccc(F)cc2)C(=O)c2csnn2)cc1,0,-4,1,99,0,96,·,·,·,·
COC(=O)c1cccc(-n2nnnc2SCC(=O)Nc2nc3c(s2)CCCC3)c1,1.5*,2,4,105,1,103,79,0,93,0
OCCC1CN(Cc2nc3ccccc3s2)CCN1CCc1ccccc1 (centres undefined),0,2,1,104,1,107,·,·,·,·
SMILES,Efflux pump inh,MEKK2 mut-MEK5,ABCG2 block,MEKK3 PB1 HTS,ABCB1 block,MEKK2 WT-MEK5,Yeast cmpd fluor,CaMdr1 efflux inh,Cdr2 pump inh,Cdr1 pump inh
N#C/C(=C/c1ccc(-c2ccc(Br)cc2)o1)C(=O)NC1CCCCC1,1.7*,-2,-3,100,0,82,128,0,137,0
Cc1[nH]c2ccc(C(=O)NCCCN3CCCCC3)cc2c1C,0,11,·,100,·,132,·,·,·,·
CCOc1ccc(-c2nnc(SCC(=O)N3CCN(c4ccccc4)CC3)o2)cc1,0,1,-3,95,-2,94,·,·,·,·
CCOc1ccc(CNC(=O)Cn2nc(C)c3c(C)n(-c4ccc(C)cc4)nc3c2=O)cc1,0,6,·,102,·,105,100,0,109,0
COc1ccc(-c2sc3ccccc3c2-c2ccc(OCCN(C)C)cc2)cc1,1,·,·,·,·,·,91,0,97,0
O=C(O)c1ccccc1N/C=C\[N+](=O)[O-],0.7*,0,-2,101,0,102,97,0,98,0
O=[N+]([O-])c1ccc(Nc2ccccc2)nc1,30*,-2,8,99,·,96,96,0,107,0
CC1CCc2c(C(=O)Nc3ccc(OC(F)(F)F)cc3)csc2C1 (centres undefined),19*,17,6,105,0,135,99,0,104,0
CCCCCn1c(=O)[nH]c2cc(C(=O)NCCCN3CCCCC3CC)ccc2c1=O (centres undefined),0,0,·,102,·,108,·,·,·,·
O=c1c2cc(N3CCOCC3)ccc2[nH]c(=S)n1CCCN1CCCCC1,0.6*,-8,1,90,0,92,97,0,94,0
COc1ccc(CC(=O)Nc2cc(C)ccn2)cc1OC,0,·,·,·,·,·,·,·,·,·
